Data published in ChEMBL document CHEMBL5131398, “Novel nucleocapsid protein-targeting phenanthridine inhibitors of SARS-CoV-2” (Eur J Med Chem, 2022).

Assays:
SARS-CoV-2 [1] = experiment: Antiviral activity against Severe acute respiratory syndrome coronavirus 2 infected in African green monkey Vero E6 cells assessed as inhibition of viral cytopathic effect at 0.064 uM incubated for 72 hrs by CCK8 assay relative to control; format: functional; parameters: scale not given: the % may be the effect or the level left
SARS-CoV-2 [2] = experiment: Antiviral activity against Severe acute respiratory syndrome coronavirus 2 infected in African green monkey Vero E6 cells assessed as inhibition of viral cytopathic effect at 1.6 uM incubated for 72 hrs by CCK8 assay relative to control; format: functional; parameters: scale not given: the % may be the effect or the level left
SARS-CoV-2 [3] = experiment: Antiviral activity against Severe acute respiratory syndrome coronavirus 2 infected in African green monkey Vero E6 cells assessed as inhibition of viral cytopathic effect at 40 uM incubated for 72 hrs by CCK8 assay relative to control; format: functional; parameters: scale not given: the % may be the effect or the level left
SARS-CoV-2 [4] = experiment: Antiviral activity against Severe acute respiratory syndrome coronavirus 2 infected in African green monkey Vero E6 cells assessed as inhibition of viral cytopathic effect at 8 uM incubated for 72 hrs by CCK8 assay relative to control; format: functional; parameters: scale not given: the % may be the effect or the level left
SARS-CoV-2 [5] = experiment: Antiviral activity against Severe acute respiratory syndrome coronavirus 2 infected in African green monkey Vero E6 cells assessed as inhibition of viral cytopathic effect at 200 uM incubated for 72 hrs by CCK8 assay relative to control; format: functional; parameters: scale not given: the % may be the effect or the level left
SARS-CoV-2 [6] = experiment: Antiviral activity against Severe acute respiratory syndrome coronavirus 2 infected in African green monkey Vero E6 cells assessed as inhibition of viral cytopathic effect at 0.32 uM incubated for 72 hrs by CCK8 assay relative to control; format: functional; parameters: scale not given: the % may be the effect or the level left
Vero C1008 = experiment: Cytotoxicity against African green monkey Vero E6 cells assessed as reduction in cell viability incubated for 72 hrs by CCK8 assay; format: toxicity, cell-based; conditions: chlorocebus sabaeus, vero c1008, 72 h
In short: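 Vero E6 cells were seeded and grown overnight, then exposed to a range of compound concentrations for 72 h. Viability was read by CCK8. Triplicate.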

SARS-CoV-2 [7] = experiment: Antiviral activity against Severe acute respiratory syndrome coronavirus 2 infected in African green monkey Vero E6 cells assessed as reduction in viral RNA copies at 100 uM incubated for 48 hrs by RT-qPCR analysis relative to control; format: functional; parameters: scale not given: the % may be the effect or the level left
SARS-CoV-2 [8] = experiment: Antiviral activity against Severe acute respiratory syndrome coronavirus 2 infected in African green monkey Vero E6 cells assessed as reduction in viralN-terminal 6-histidine tagged RNA copies at 12.5 uM incubated for 48 hrs by RT-qPCR analysis relative to control; format: functional; parameters: scale not given: the % may be the effect or the level left
SARS-CoV-2 [9] = experiment: Antiviral activity against Severe acute respiratory syndrome coronavirus 2 infected in African green monkey Vero E6 cells assessed as reduction in viral RNA copies at 50 uM incubated for 48 hrs by RT-qPCR analysis relative to control; format: functional; parameters: scale not given: the % may be the effect or the level left
SARS-CoV-2 [10] = experiment: Antiviral activity against Severe acute respiratory syndrome coronavirus 2 infected in African green monkey Vero E6 cells assessed as reduction in viral RNA copies at 3.125 uM incubated for 48 hrs by RT-qPCR analysis relative to control; format: functional; parameters: scale not given: the % may be the effect or the level left
SARS-CoV-2 [11] = experiment: Antiviral activity against Severe acute respiratory syndrome coronavirus 2 infected in African green monkey Vero E6 cells assessed as reduction in viral RNA copies at 6.25 uM incubated for 48 hrs by RT-qPCR analysis relative to control; format: functional; parameters: scale not given: the % may be the effect or the level left
SARS-CoV-2 [12] = experiment: Antiviral activity against Severe acute respiratory syndrome coronavirus 2 infected in African green monkey Vero E6 cells assessed as inhibition of viral cytopathic effect incubated for 72 hrs by CCK8 assay; format: functional, organism-based; conditions: Severe acute respiratory syndrome coronavirus 2, Vero C1008, 72 h

| Compound | Activity (SARS-CoV-2 [1]) | Activity (SARS-CoV-2 [2]) | Activity (SARS-CoV-2 [3]) | Activity (SARS-CoV-2 [4]) | Activity (SARS-CoV-2 [5]) | Activity (SARS-CoV-2 [6]) | CC50 (Vero C1008) | Activity (SARS-CoV-2 [7]) | Activity (SARS-CoV-2 [8]) | Activity (SARS-CoV-2 [9]) | Activity (SARS-CoV-2 [10]) | Activity (SARS-CoV-2 [11]) | EC50 (SARS-CoV-2 [12]) |
| --- | --- | --- | --- | --- | --- | --- | --- | --- | --- | --- | --- | --- | --- |
| CCC(CC)COC(=O)[C@H](C)N[P@](=O)(OC[C@H]1O[C@@](C#N)(c2ccc3c(N)ncnn23)[C@H](O)[C@@H]1O)Oc1ccccc1 | 16.557% | 56.674% | 97.265% | 103.72% | 81.893% | 22.283% | > 200 µM |  |  |  |  |  |  |
| CCN1Cc2cc(OC)c(OC)cc2-c2cccc(N)c21 | 42.07% | 69.61% | 87.56% | 73.32% | 97.85% | 44.04% | > 200 µM | 72.33% | 61.27% | 76.41% | 45.99% | 53.79% | 3.69 µM |
| CCN1Cc2cc(OC)c(OC)cc2-c2cccc(NC(=O)C(F)(F)F)c21 | 49.07% | 84.14% | 87.41% | 82.36% | 99.6% | 66.95% | > 200 µM | 97.83% | 68.79% | 68.9% | 56.23% | 54.85% | 2.18 µM |
